Measured values published in ChEMBL document CHEMBL4342456, “Preventing Morphine-Seeking Behavior through the Re-Engineering of Vincamine's Biological Activity” (J Med Chem, 2020).

Assays:
Format in all cases: cell-based
Neuropeptide S receptor = biological target: T1, Neuropeptide S receptor (Homo sapiens, UniProt Q6W5P4); experiment: Antagonist activity at human Gq-coupled NPSR1b expressed in human U2OS cells assessed as inhibition in neuropeptide S-induced beta-arrestin 2 recruitment incubated for 30 mins followed by neuropeptide S addition and measured after 90 or 180 mins by pathhunter beta-arrestin assay
T1 sequence (Q6W5P4 whole entry): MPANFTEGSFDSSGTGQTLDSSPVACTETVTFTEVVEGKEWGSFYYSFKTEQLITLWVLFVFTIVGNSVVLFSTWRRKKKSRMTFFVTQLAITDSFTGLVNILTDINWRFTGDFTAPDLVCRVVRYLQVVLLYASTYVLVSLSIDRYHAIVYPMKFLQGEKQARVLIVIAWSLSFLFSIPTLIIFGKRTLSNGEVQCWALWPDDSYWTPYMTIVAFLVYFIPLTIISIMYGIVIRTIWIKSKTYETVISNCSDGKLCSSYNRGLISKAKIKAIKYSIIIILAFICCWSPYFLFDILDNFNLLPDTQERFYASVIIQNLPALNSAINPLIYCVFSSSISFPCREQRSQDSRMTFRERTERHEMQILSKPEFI
How it was run: (§1)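 PathHunter beta-arrestin recruitment, antagonist mode, run at DiscoverX. Cells seeded and held at 37 °C, then preincubated with test sample for 30 min at 37 °C or room temperature (1% vehicle). Agonist then added at EC80 for 90 or 180 min. […] IC50 comes from concentration–response runs in the same format.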

[1] = biological target: T2, Prolactin-releasing peptide receptor (Homo sapiens, UniProt P49683); experiment: Antagonist activity at human Gq-coupled PRLHR expressed in CHOK1 cells assessed as inhibition in prolactin releasing peptide (1 to 31)-induced beta-arrestin 2 recruitment incubated for 30 mins followed by prolactin releasing peptide (1 to 31) addition and measured after 90 or 180 mins by pathhunter beta-arrestin assay; how it was run: as §1
T2 sequence (P49683 whole entry): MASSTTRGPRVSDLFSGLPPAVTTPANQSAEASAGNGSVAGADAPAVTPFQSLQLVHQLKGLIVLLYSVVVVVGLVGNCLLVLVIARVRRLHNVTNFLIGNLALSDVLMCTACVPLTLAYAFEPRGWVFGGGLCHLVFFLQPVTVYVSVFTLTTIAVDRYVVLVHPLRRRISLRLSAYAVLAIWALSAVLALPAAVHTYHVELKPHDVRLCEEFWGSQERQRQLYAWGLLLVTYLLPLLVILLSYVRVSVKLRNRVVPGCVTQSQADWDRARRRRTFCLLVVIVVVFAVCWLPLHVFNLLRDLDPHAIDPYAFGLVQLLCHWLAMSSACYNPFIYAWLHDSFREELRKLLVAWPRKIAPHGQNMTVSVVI

[2] = biological target: C-C chemokine receptor type 8 (Homo sapiens, UniProt P51685); experiment: Antagonist activity at human CCR8 expressed in CHOK1 cells assessed as reduction in CCL1-induced beta-arrestin 2 recruitment incubated for 30 mins followed by CCL1 addition and measured after 90 or 180 mins by pathhunter beta-arrestin assay; how it was run: as §1
C-C chemokine receptor type 8, sequence (P51685 whole entry): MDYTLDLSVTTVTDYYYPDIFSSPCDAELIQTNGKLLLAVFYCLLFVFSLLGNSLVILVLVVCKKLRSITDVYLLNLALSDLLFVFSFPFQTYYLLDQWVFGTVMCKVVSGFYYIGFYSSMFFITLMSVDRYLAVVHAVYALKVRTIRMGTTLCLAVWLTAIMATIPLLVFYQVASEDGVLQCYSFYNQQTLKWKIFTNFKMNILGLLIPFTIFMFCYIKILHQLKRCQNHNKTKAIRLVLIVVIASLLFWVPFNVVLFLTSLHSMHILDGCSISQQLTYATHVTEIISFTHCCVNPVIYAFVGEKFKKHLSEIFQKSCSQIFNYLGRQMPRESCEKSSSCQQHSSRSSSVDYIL

IC50 (Neuropeptide S receptor): 5.77 µM
IC50 [1]: 2.43 µM
IC50 [2]: 5.2 µM
Structure (SMILES): CC[C@]12C=C(C(=O)OC)n3c(c(CCNC(=O)c4ccc(Br)cc4)c4ccccc43)[C@H]1N(C#N)CCC2
